Converted amounts (≈) assume the structure as drawn.
How the values were obtained:
[1] = system: Mycolicibacterium smegmatis; assay: Potentiation of Oxacillin-induced antibacterial activity against Mycobacterium smegmatis mc2 155 ATCC 700084 assessed as Oxacillin MIC at 30 uM incubated for 48 hrs by alamarblue dye based broth microdilution method (Rvb =512 ug/ml); assay type: functional
Outline: (§1)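 Inoculum from 48 h cultures set to 5 x 10^5 CFU/mL in 7H9 + ADC and pre-dosed with compound from DMSO stock at fixed concentration. β-lactam two-fold serially diluted from top concentration, with an antibiotic-only control series. Stationary 37 °C for 48 h, then alamarBlue for 8 h. MIC is the lowest blue (non-viable) well. Fold reduction is relative to the antibiotic-only MIC. Duplicates, at least two repeats.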

[2] = system: Mycolicibacterium smegmatis; assay: Antibiofilm activity against Mycobacterium smegmatis mc2 155 ATCC 700084 assessed as inhibition of biofilm formation measured after 24 hrs by crystal violet reporter assay; assay type: functional, organism-based; conditions: MC2 155 ATCC 700084, 24 h
[3] = system: Mycolicibacterium smegmatis; assay: Potentiation of Ampicillin-induced antibacterial activity against Mycobacterium smegmatis mc2 155 ATCC 700084 assessed as fold reduction in Ampicillin MIC at 30 uM incubated for 48 hrs by alamarblue dye based broth microdilution method; assay type: functional; outline: as §1
[4] = system: Mycolicibacterium smegmatis; assay: Potentiation of Cefoxitin-induced antibacterial activity against Mycobacterium smegmatis mc2 155 ATCC 700084 assessed as fold reduction in Cefoxitin MIC at 30 uM incubated for 48 hrs by alamarblue dye based broth microdilution method; assay type: functional; outline: as §1
[5] = system: Mycolicibacterium smegmatis; assay: Potentiation of Ceftazidime-induced antibacterial activity against Mycobacterium smegmatis mc2 155 ATCC 700084 assessed as Ceftazidime MIC at 30 uM incubated for 48 hrs by alamarblue dye based broth microdilution method (reference value: 512 ug/ml); assay type: functional; outline: as §1
[6] = system: Mycolicibacterium smegmatis; assay: Potentiation of Ampicillin-induced antibacterial activity against Mycobacterium smegmatis mc2 155 ATCC 700084 assessed as Ampicillin MIC at 30 uM incubated for 48 hrs by alamarblue dye based broth microdilution method (reference value: 128 ug/ml); assay type: functional; outline: as §1
[7] = system: Mycolicibacterium smegmatis; assay: Antibacterial activity against Mycobacterium smegmatis mc2 155 ATCC 700084 assessed as inhibition of bacterial growth incubated for 48 hrs by alamarblue dye based broth microdilution method; assay type: functional
Outline: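 Inoculum from 48 h cultures set to 5 x 10^5 CFU/mL in 7H9 + ADC. Compound in DMSO two-fold serially diluted from 200 µM top concentration. Stationary 37 °C for 48 h, then alamarBlue for 8 h at 37 °C. MIC is the lowest concentration with no viable bacteria (blue, not pink). Duplicate wells, at least two independent repeats.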

[8] = system: Mycolicibacterium smegmatis; assay: Antibiofilm activity against Mycobacterium smegmatis mc2 155 ATCC 700084 assessed as dispersion of preformed biofilms measured after 24 hrs by crystal violet reporter assay; assay type: functional, organism-based; conditions: MC2 155 ATCC 700084, 24 h
Outline: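 Cultures (48 h) diluted to 0.01 in M9 minimal salts with glucose, MgSO4 and CaCl2 in PVC plates. Biofilm grown stationary at 37 °C for 48 h, washed, then fresh medium with compound added for 24 h at 37 °C. Stained with 0.1% crystal violet 30 min, solubilised in 95% ethanol, OD540 read. Media blanks subtracted. Dispersion calculated against untreated biofilm wells. At least three repeats.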

[9] = system: Mycolicibacterium smegmatis; assay: Potentiation of Cefoxitin-induced antibacterial activity against Mycobacterium smegmatis mc2 155 ATCC 700084 assessed as Cefoxitin MIC at 30 uM incubated for 48 hrs by alamarblue dye based broth microdilution method (reference value: 16 ug/ml); assay type: functional; outline: as §1
[10] = Hemolytic activity in sheep RBC assessed as hemolysis at 200 uM measured after 1 hr by UV spectrometer analysis; assay type: ADME, cell-based, Ovis aries, Erythrocyte; conditions: sheep red blood cells (erythrocytes), read-out: Activity
Outline: (§2)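 Mechanically defibrinated sheep blood was centrifuged, and the cells were washed and resuspended in PBS three times, then diluted 10-fold. Compound was added from DMSO stock. Controls were 1% Triton X (100% lysis) and PBS (zero lysis). Samples were incubated 1 h at 37 °C with shaking at 200 rpm, then centrifuged. Supernatant was diluted 40-fold in distilled water and read at A540. Run in duplicate, repeated at least twice.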

[11] = system: Mycolicibacterium smegmatis; assay: Potentiation of Ceftazidime-induced antibacterial activity against Mycobacterium smegmatis mc2 155 ATCC 700084 assessed as fold reduction in Ceftazidime MIC at 30 uM incubated for 48 hrs by alamarblue dye based broth microdilution method; assay type: functional; outline: as §1
[12] = Hemolytic activity in sheep RBC assessed as hemolysis at 500 uM measured after 1 hr by UV spectrometer analysis; assay type: ADME, cell-based, Ovis aries, Erythrocyte; conditions: sheep red blood cells (erythrocytes), read-out: Activity; outline: as §2
[13] = system: Mycolicibacterium smegmatis; assay: Potentiation of Cefotaxime-induced antibacterial activity against Mycobacterium smegmatis mc2 155 ATCC 700084 assessed as Cefotaxime MIC at 30 uM incubated for 48 hrs by alamarblue dye based broth microdilution method (reference value: 128 ug/ml); assay type: functional; outline: as §1
[14] = system: Mycolicibacterium smegmatis; assay: Potentiation of Cefotaxime-induced antibacterial activity against Mycobacterium smegmatis mc2 155 ATCC 700084 assessed as fold reduction in Cefotaxime MIC at 30 uM incubated for 48 hrs by alamarblue dye based broth microdilution method; assay type: functional; outline: as §1
[15] = system: Mycolicibacterium smegmatis; assay: Potentiation of oxacillin-induced antibacterial activity against Mycobacterium smegmatis mc2 155 ATCC 700084 assessed as fold reduction in oxacillin MIC at 30 uM incubated for 48 hrs by alamarblue dye based broth microdilution method; assay type: functional; outline: as §1

For `Nc1nc(-c2c[nH]c3cc(Br)ccc23)c[nH]1`, the MIC [1] was 512 µg/mL, the IC50 [2] was 7.5 µM and the “fold change (FC)” value [3] was 0. The “fold change (FC)” value [4] was 0, the MIC [5] was 128 µg/mL and the MIC [6] was 128 µg/mL. It also gave an MIC [7] of 100 µM (≈ 27.7 µg/mL), an EC50 [8] of 27.9 µM and an MIC [9] of 16 µg/mL. The hemolysis at 1 h, 200 µM [10] was 7%, the “fold change (FC)” value [11] was 4 and the hemolysis at 1 h, 500 µM [12] was 14%. The MIC [13] was 128 µg/mL, the “fold change (FC)” value [14] was 0 and the “fold change (FC)” value [15] was 0.
